In ChEMBL document CHEMBL1156453, “Cellular characterization of a novel focal adhesion kinase inhibitor” (J Biol Chem, 2007):
Activity calls are given as the source filed them. The calls are words filed in the database; no cut-off is given here.

Assays:
MDCK = experiment: Induction of apoptosis in attached dog MDCK cells assessed as histone accumulation after 16 hrs by ELISA; type: functional, cell-based; details: Canis lupus familiaris
Outline: (§1)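 Attached cells in serum-containing medium treated with inhibitor at the indicated concentrations, 24 h for REF52 and PC3, 16 h for MDCK, then lysed. Free histones in lysates measured by cell death detection ELISA, in duplicate. Untreated adherent cells were the negative control. Cells suspended 16–24 h in serum-free medium were the positive control. One of three experiments shown.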

[1] = molecular target: Insulin receptor (Homo sapiens) (UniProt P06213); experiment: Inhibition of IR at 1 uM
Homo sapiens = species: Homo sapiens; experiment: Inhibition of human PKA at 1 uM
Outline: (§2)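 Recombinant kinases were screened in a commercial profiling panel with the compound at a single concentration of 1 μM. The read-out is percent inhibition of each enzyme's kinase activity.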

[2] = molecular target: Cyclin-dependent kinase 2 (Homo sapiens) (UniProt P24941); experiment: Inhibition of human CDK2/cyclinE at 1 uM
[3] = Inhibition of 10% serum-stimulated cell migration of rat REF52 cells at 10 uM pretreated for 30 mins measured after 6 hrs by transwell assay relative to control; type: functional
Outline: (§3)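 Modified Boyden transwell, 8-μm pores. REF52 cells (1 × 10⁵) pretreated 30 min with inhibitor, which stayed in both chambers. Attractant was 10% FBS in the lower chamber, or membrane underside coated with 1.5 μg/ml fibronectin overnight at 4 °C under serum-free DMEM. Migration 6 h at 37 °C. Underside cells fixed, crystal-violet stained and counted in four fields. Triplicates normalized to untreated control; ANOVA then t-tests.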

[4] = molecular target: Glycogen synthase kinase-3 beta (Homo sapiens, UniProt P49841); experiment: Inhibition of human GSK3-beta
[5] = molecular target: Tyrosine-protein kinase Fyn (Homo sapiens) (UniProt P06241); experiment: Inhibition of Fyn at 1 uM
[6] = Inhibition of FAK Tyr397 phosphorylation in dog MDCK cells after 60 mins by Western blot analysis; type: cell-based; details: Canis lupus familiaris, 1 h
Outline: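 MDCK cells treated with increasing inhibitor concentrations, 60 min, as for REF52. Whole-cell lysates immunoblotted for phospho-FAK Tyr397 and total FAK. Phospho-signal normalized to total FAK, and IC50 derived from the concentration series.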

[7] = Inhibition of ACK at 1 uM; outline: as §2
[8] = Inhibition of cell migration of rat REF52 cells assessed as reduction in rate of movement of cell into wound at 10 uM by wound healing assay in presence of 10% serum; type: functional; set-up: scale not given: the % may be the effect or the level left
PC-3 = experiment: Induction of apoptosis in attached human PC3 cells assessed as histone accumulation after 24 hrs by ELISA; type: functional, cell-based; outline: as §1
[9] = molecular target: Cyclin-dependent kinase 7 (Homo sapiens, UniProt P50613); experiment: Inhibition of human CDK7/cyclinH/MAT1
Focal adhesion kinase 1 [10] = molecular target: T1, Focal adhesion kinase 1 (Homo sapiens, UniProt Q05397); experiment: Inhibition of FAK Tyr397 phosphorylation in human PC3 cells after 60 mins by Western blot analysis
[11] = molecular target: Tyrosine-protein kinase JAK3 (Homo sapiens) (UniProt P52333); experiment: Inhibition of JAK3 at 1 uM
[12] = molecular target: Calcium/calmodulin-dependent protein kinase type IV (Homo sapiens) (UniProt Q16566); experiment: Inhibition of human CaMK4 at 1 uM
Focal adhesion kinase 1 [13] = molecular target: T1, Focal adhesion kinase 1; experiment: Inhibition of FAK Tyr397 phosphorylation in human L3.6pl cells after 60 mins by Western blot analysis
[14] = Cell number in rat REF52 cells at 10 uM after 3 days as % of control; details: REF52, 72 h
[15] = molecular target: CDK6/cyclin D3 (Homo sapiens) (UniProt P30281+Q00534); experiment: Inhibition of human CDK6/cyclinD3 at 1 uM; type: protein-complex assay
[16] = molecular target: Cyclin-dependent kinase 1/cyclin B1 (Homo sapiens) (UniProt P06493+P14635); experiment: Inhibition of human CDK1/cyclinB at 1 uM; type: protein-complex assay; outline: as §2
[17] = molecular target: Inhibitor of nuclear factor kappa-B kinase subunit beta (Homo sapiens) (UniProt O14920); experiment: Inhibition of human IKK-beta at 1 uM
[18] = molecular target: Protein kinase C theta type (Homo sapiens) (UniProt Q04759); experiment: Inhibition of PKCtheta at 1 uM
[19] = molecular target: Ephrin type-B receptor 2 (Homo sapiens) (UniProt P29323); experiment: Inhibition of EphB2 at 1 uM
[20] = molecular target: Insulin-like growth factor 1 receptor (Homo sapiens) (UniProt P08069); experiment: Inhibition of IGF1R at 1 uM
[21] = Inhibition of fibronectin-stimulated cell migration of rat REF52 cells at 10 uM pretreated for 30 mins measured after 6 hrs by transwell assay relative to control; type: functional; outline: as §3
[22] = molecular target: Proto-oncogene tyrosine-protein kinase Src (Homo sapiens) (UniProt P12931); experiment: Inhibition of human cSRC at 1 uM
[23] = molecular target: RAF proto-oncogene serine/threonine-protein kinase (Homo sapiens) (UniProt P04049); experiment: Inhibition of human c-RAF at 1 uM
[24] = molecular target: Ephrin type-A receptor 2 (Homo sapiens) (UniProt P29317); experiment: Inhibition of EphA2 at 1 uM
Focal adhesion kinase 1 [25] = molecular target: T1, Focal adhesion kinase 1; experiment: Inhibition of FAK Tyr397 phosphorylation in human SKOV3 cells after 60 mins by Western blot analysis
[26] = molecular target: Protein DBF4 homolog A (Homo sapiens) (UniProt Q9UBU7); experiment: Inhibition of ASK at 1 uM
[27] = Inhibition of cell migration of rat REF52 cells assessed as reduction in rate of movement of cell into wound at 1 uM by wound healing assay in presence of 10% serum; type: functional; set-up: scale not given: the % may be the effect or the level left
Outline: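 Confluent REF52 monolayers wounded with a pipette tip, with inhibitor added at wounding. Starting 1 h later, cells filmed for 9 h at 37 °C by DIC time-lapse microscopy. Nuclei of single cells tracked, and speed taken as track length divided by total movie time.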

[28] = molecular target: Ribosomal protein S6 kinase beta-1 (Homo sapiens) (UniProt P23443); experiment: Inhibition of human P70S6K at 1 uM
[29] = molecular target: Dual specificity mitogen-activated protein kinase kinase 1 (Homo sapiens) (UniProt Q02750); experiment: Inhibition of human MEK1 at 1 uM
[30] = Inhibition of fibronectin-stimulated cell migration of rat REF52 cells at 1.0 uM pretreated for 30 mins measured after 6 hrs by transwell assay relative to control; type: functional; outline: as §3
[31] = molecular target: Epidermal growth factor receptor (Homo sapiens) (UniProt P00533); experiment: Inhibition of human EGFR at 1 uM

T1 sequence (Q05397 whole entry): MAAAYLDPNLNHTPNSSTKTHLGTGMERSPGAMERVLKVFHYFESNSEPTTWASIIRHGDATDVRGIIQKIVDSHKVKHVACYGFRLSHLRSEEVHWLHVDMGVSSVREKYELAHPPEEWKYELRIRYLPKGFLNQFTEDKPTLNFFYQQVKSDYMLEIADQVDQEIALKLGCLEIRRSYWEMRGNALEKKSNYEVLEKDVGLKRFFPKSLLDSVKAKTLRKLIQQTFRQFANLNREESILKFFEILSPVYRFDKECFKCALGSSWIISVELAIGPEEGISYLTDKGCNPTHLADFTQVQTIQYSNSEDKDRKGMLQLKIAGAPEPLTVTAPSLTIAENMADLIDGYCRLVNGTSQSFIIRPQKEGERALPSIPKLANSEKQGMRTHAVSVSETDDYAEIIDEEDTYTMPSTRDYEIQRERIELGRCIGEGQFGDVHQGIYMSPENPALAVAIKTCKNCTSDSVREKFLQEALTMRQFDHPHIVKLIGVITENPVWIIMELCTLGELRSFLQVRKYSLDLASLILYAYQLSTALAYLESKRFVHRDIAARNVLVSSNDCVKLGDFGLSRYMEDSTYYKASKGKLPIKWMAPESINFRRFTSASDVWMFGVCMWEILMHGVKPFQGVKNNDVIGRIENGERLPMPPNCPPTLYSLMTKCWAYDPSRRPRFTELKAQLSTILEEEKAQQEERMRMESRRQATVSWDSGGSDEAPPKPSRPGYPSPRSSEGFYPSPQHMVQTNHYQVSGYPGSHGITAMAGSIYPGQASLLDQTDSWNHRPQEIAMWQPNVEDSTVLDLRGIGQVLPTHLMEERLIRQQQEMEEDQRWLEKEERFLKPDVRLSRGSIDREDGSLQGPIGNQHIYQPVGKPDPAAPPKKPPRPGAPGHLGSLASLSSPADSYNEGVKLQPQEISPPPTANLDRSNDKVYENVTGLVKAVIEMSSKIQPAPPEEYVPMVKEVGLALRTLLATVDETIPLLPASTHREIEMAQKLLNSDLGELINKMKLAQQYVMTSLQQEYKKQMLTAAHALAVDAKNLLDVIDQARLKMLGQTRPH
Chain of Cyclin-dependent kinase 7 (P50613 whole entry): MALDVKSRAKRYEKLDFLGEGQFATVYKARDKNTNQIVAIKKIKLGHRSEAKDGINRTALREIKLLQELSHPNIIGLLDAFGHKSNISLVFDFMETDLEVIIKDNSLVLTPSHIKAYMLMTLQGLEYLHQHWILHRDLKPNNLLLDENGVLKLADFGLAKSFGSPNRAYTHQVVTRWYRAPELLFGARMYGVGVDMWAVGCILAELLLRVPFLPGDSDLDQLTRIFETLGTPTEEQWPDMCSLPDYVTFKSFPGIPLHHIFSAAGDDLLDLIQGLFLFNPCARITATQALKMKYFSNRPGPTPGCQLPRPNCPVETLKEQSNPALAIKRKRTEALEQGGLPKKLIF
Chain of Protein kinase C theta type (Homo sapiens) (Q04759 whole entry, looked up): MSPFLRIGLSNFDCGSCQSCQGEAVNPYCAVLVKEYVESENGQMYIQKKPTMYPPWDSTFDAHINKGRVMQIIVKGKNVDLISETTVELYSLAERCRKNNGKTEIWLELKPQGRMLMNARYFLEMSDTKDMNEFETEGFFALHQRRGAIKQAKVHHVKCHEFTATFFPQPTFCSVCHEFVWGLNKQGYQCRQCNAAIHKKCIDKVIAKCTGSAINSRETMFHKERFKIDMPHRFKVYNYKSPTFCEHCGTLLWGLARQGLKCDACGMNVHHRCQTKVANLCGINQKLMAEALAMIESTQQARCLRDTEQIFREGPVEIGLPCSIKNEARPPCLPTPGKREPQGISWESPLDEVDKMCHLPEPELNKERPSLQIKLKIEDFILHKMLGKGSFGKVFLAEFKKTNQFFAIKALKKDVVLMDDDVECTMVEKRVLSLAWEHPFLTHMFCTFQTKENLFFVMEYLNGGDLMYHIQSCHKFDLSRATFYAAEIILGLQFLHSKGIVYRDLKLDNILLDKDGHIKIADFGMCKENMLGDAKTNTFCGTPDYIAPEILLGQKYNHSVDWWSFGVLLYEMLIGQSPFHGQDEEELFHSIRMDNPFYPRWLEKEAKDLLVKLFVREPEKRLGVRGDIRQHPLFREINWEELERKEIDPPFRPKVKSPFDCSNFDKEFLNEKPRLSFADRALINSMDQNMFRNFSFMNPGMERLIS
Chain of Proto-oncogene tyrosine-protein kinase Src (Homo sapiens) (P12931 2-536 limits assumed): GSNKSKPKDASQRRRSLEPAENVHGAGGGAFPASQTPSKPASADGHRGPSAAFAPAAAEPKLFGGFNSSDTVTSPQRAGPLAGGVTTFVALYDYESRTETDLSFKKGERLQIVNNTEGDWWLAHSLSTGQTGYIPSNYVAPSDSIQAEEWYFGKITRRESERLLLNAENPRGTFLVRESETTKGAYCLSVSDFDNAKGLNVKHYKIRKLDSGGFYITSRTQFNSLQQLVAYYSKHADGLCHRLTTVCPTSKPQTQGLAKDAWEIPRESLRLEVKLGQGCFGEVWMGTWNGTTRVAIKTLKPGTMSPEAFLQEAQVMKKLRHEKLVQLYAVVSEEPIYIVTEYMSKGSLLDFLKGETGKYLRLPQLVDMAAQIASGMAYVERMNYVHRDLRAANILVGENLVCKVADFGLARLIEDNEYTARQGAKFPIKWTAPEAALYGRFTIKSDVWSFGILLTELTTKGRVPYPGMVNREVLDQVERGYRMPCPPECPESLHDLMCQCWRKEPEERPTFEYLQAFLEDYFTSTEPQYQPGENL
Chain of Tyrosine-protein kinase Fyn (Homo sapiens) (P06241 2-537 limits assumed): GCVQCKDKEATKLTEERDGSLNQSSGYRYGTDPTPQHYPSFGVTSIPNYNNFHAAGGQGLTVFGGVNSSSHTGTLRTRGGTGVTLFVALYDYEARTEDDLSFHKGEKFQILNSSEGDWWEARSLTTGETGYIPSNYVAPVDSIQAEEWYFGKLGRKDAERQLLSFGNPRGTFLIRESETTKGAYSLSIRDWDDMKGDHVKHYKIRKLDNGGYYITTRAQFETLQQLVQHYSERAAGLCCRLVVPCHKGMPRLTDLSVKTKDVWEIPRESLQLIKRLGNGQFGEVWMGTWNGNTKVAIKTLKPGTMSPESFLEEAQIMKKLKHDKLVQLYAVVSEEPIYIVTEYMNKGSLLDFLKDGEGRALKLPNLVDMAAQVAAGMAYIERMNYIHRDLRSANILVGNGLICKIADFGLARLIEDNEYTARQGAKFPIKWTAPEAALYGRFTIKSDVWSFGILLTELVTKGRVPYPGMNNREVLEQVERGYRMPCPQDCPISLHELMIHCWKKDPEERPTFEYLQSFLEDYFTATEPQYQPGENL
Chain of Inhibitor of nuclear factor kappa-B kinase subunit beta (Homo sapiens) (O14920 whole entry): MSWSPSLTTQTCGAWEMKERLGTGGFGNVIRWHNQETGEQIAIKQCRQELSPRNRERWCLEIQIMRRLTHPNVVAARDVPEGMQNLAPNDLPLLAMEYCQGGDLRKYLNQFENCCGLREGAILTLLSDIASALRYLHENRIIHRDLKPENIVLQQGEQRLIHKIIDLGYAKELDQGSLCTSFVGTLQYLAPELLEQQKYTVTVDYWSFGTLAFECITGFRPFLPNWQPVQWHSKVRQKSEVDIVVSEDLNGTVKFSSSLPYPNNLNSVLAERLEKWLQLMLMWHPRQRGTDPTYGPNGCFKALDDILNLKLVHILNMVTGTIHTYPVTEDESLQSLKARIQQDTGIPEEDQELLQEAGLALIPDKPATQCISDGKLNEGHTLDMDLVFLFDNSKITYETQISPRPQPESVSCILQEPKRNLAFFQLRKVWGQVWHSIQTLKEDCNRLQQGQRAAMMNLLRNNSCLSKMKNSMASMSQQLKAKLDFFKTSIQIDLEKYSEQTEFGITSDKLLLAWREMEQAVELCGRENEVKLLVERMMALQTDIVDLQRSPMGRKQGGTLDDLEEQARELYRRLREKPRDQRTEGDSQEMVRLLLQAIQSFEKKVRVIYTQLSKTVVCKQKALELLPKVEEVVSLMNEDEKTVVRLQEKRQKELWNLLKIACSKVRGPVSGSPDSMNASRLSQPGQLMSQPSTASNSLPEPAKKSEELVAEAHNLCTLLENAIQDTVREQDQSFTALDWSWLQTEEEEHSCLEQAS
Chain of Tyrosine-protein kinase JAK3 (Homo sapiens) (P52333 whole entry): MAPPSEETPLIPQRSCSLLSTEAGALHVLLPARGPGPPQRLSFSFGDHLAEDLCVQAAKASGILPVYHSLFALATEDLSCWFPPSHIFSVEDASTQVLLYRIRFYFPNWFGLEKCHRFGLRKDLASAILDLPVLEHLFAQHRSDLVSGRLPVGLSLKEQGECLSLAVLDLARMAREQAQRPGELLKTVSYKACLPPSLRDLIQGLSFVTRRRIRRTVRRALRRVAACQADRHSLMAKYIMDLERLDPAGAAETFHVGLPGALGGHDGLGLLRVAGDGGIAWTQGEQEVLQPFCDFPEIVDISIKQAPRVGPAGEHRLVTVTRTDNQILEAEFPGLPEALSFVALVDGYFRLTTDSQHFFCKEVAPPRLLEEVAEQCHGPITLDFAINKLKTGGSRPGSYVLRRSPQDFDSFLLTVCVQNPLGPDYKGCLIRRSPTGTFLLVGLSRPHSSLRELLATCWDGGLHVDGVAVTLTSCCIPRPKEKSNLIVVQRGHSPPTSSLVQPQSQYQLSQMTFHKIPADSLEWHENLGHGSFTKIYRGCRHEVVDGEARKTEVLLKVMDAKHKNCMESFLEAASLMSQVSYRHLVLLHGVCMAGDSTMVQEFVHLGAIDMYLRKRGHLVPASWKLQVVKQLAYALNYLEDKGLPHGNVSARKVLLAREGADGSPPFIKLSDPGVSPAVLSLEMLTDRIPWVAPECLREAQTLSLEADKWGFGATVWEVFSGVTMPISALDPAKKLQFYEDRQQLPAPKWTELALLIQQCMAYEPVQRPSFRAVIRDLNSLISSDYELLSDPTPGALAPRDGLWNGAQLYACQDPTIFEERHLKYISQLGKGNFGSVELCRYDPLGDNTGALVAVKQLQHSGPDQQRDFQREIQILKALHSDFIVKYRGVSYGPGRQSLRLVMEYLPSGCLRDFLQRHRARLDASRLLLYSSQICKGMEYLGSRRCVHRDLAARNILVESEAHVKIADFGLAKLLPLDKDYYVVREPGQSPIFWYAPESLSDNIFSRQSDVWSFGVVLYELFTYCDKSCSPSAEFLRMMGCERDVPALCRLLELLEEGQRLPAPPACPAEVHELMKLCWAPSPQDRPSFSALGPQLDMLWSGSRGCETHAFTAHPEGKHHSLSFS

SMILES: CS(=O)(=O)c1cccc(CNc2nc(Nc3ccc4c(c3)CCC(=O)N4)ncc2C(F)(F)F)c1
- Activity (MDCK): inactive
- inhibition [1]: 27%
- inhibition (Homo sapiens): 0%
- inhibition [2]: 44%
- Activity [3]: 0.3
- IC50 [4]: > 1000 nM
- inhibition [5]: 28%
- IC50 [6]: 500 nM
- inhibition [7]: 29%
- Activity [8]: 60%
- Activity (PC-3): inactive
- IC50 [9]: 197 nM
- IC50 (Focal adhesion kinase 1 [10]): 100 nM
- inhibition [11]: 27%
- inhibition [12]: 0%
- IC50 (Focal adhesion kinase 1 [13]): 300 nM
- level, % of control at 10 µM [14]: 7%
- inhibition [15]: 15%
- inhibition [16]: 77%
- inhibition [17]: 56%
- inhibition [18]: 36%
- inhibition [19]: 11%
- inhibition [20]: 21%
- Activity [21]: 0.5
- inhibition [22]: 1%
- inhibition [23]: 0%
- inhibition [24]: 15%
- IC50 (Focal adhesion kinase 1 [25]): 50 nM
- inhibition [26]: 1%
- Activity [27]: 27%
- inhibition [28]: 31%
- inhibition [29]: 20%
- Activity [30]: 2.2
- inhibition [31]: 0%
